Results published in ChEMBL document CHEMBL1128486, “Farnesyl diphosphate-based inhibitors of Ras farnesyl protein transferase” (J Med Chem, 1995).

Molecular target: Mevalonate kinase (Rattus norvegicus, UniProt P17256)
Assay: Inhibition of mevalonate kinase
Conditions: read-out: I50
How it was run: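 Mevalonate kinase was purified to homogeneity from rat liver and used for inhibition measurement.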

Sequence of Mevalonate kinase (P17256 whole entry): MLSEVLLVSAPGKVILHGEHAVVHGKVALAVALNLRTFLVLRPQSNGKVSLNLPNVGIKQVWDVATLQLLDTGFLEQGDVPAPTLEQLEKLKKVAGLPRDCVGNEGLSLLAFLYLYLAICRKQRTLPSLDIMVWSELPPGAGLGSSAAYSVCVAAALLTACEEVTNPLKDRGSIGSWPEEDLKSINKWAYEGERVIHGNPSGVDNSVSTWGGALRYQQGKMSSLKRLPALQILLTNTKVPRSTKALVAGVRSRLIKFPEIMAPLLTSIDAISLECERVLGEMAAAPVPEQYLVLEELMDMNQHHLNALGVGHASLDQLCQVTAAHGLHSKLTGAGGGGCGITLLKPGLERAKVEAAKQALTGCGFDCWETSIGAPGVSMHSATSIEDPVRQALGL

Row | IC50 | SMILES
1 | > 200 µM | CC(C)=CCC/C(C)=C/CC/C(C)=C/CNC(=O)C(CP(=O)(O)O)C(=O)O (centres undefined)

Molecular target: Protein farnesyltransferase (Sus scrofa)
Assay: Inhibition of pig brain farnesyl transferase
Conditions: read-out: I50

Row | IC50 | SMILES
2 | 0.075 µM | CC(C)=CCC/C(C)=C/CC/C(C)=C/CNC(=O)C(CP(=O)(O)O)C(=O)O (centres undefined)

Molecular target: Protein farnesyltransferase (Sus scrofa)
Assay: Inhibition of pig brain farnesyl transferase
Conditions: read-out: I50
Remark: another data set of the same source

Row | IC50 | SMILES
3 | 4.6 µM | CC(C)=CCC/C(C)=C/CC/C(C)=C/CNC(=O)CCP(=O)(O)O
4 | 115 µM | CC(C)=CCC/C(C)=C/CC/C(C)=C/CNC(=O)CC(=O)O
5 | 41.5 µM | CC(C)=CCC/C(C)=C/CC/C(C)=C/CNC(=O)CP(=O)(O)O

Molecular target: Protein farnesyltransferase (Sus scrofa)
Assay: Inhibition of pig brain farnesyl transferase
Conditions: read-out: I50
Remark: another data set of the same source

Row | IC50 | SMILES
6 | 220 µM | CC(C)=CCC/C(C)=C/CC/C(C)=C/CNC(=O)CCC(=O)O
7 | 12.6 µM | CC(C)=CCC/C(C)=C/CC/C(C)=C/C(=O)N[C@@H](CC(=O)O)C(=O)O
8 | 25 µM | CC(C)=CCC/C(C)=C/CC/C(C)=C/C(=O)N[C@H](CC(=O)O)C(=O)O
9 | 11.5 µM | CC(C)=CCC/C(C)=C/CC/C(C)=C/C(=O)N[C@@H](CCC(=O)O)C(=O)O
10 | 0.53 µM | CC(C)=CCC/C(C)=C/CC/C(C)=C/CN(C)C(=O)C(CP(=O)(O)O)C(=O)O (centres undefined)
11 | 0.5 µM | CC(C)=CCC/C(C)=C/CC/C(C)=C/C(=O)N[C@H](CP(=O)(O)O)C(=O)O

More lines, now with the values behind:

Row | SMILES | IC50
12 | CC(C)=CCC/C(C)=C/CC/C(C)=C/CC(=O)N[C@@H](CP(=O)(O)O)C(=O)O | 1.7 µM
13 | CC(C)=CCC/C(C)=C/CC/C(C)=C/CCNC(=O)C(CP(=O)(O)O)C(=O)O (centres undefined) | 17.8 µM
14 | CC(C)=CCC/C(C)=C/CCC(C)(C)CCNC(=O)C(CP(=O)(O)O)C(=O)O (centres undefined) | 55 µM
15 | CC(C)=CCC/C(C)=C/CC/C(C)=C/C(=O)N[C@@H](CP(=O)(O)O)C(=O)O | 0.25 µM
16 | CC(C)=CCC/C(C)=C/CC/C(C)=C/CC(=O)N[C@H](CP(=O)(O)O)C(=O)O | 0.05 µM
17 | CC(C)=CCC/C(C)=C/CC/C(C)=C/C(=O)N[C@H](CCC(=O)O)C(=O)O | 30 µM
18 | CCCCCCCCCCCCNC(=O)C(CP(=O)(O)O)C(=O)O (centres undefined) | 9 µM

Molecular target: T1, Squalene synthase (Rattus norvegicus, UniProt Q02769)
T1 sequence (Q02769 whole entry): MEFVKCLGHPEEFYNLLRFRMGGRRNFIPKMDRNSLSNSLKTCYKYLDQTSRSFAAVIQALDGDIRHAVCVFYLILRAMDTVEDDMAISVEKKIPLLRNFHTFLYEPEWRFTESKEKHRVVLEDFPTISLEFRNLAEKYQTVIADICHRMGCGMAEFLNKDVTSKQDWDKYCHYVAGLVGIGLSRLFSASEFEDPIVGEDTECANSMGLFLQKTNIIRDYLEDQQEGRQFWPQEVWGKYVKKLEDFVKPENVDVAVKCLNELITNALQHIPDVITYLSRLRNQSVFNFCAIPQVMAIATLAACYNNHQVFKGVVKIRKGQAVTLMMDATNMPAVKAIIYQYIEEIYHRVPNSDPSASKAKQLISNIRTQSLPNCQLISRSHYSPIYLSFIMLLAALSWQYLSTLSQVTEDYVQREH
Assay: Inhibition of squalene synthase
Conditions: read-out: I50
How it was run: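 Squalene synthetase was prepared from rat liver microsomes and used for I50 determination.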

Row | IC50 | SMILES
19 | 516 µM | CC(C)=CCC/C(C)=C/CC/C(C)=C/CNC(=O)C(CP(=O)(O)O)C(=O)O (centres undefined)
